Test results: ChEMBL document CHEMBL1159094, “New iodinated quinoline-2-carboxamides for SPECT imaging of the translocator protein” (Bioorg Med Chem Lett, 2010)

Experiments:
Translocator protein = Translocator protein (Rattus norvegicus, UniProt P16257); assay: Displacement of [3H]PK11195 from TSPO in Sprague-Dawley rat brain homogenates by liquid scintillation counting; assay type: tissue-based
[1] = Lipophilicity, log P by HPLC method; conditions: octanol/water
[2] = Chemical stability in 0.01 mM phosphate buffered saline assessed as purity of parent compound after 1 hr by HPLC analysis; assay type: physicochemical; conditions: read-out: Activity
In short: (§1)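 Test compound incubated in phosphate buffered saline at 37 °C. Parent compound decomposition followed over time by HPLC.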

[3] = Chemical stability in 0.01 mM phosphate buffered saline assessed as purity of parent compound after 2 hrs by HPLC analysis; assay type: physicochemical; conditions: read-out: Activity; in short: as §1
[4] = Chemical stability in 0.01 mM phosphate buffered saline assessed as purity of parent compound after 4 hrs by HPLC analysis; assay type: physicochemical; conditions: read-out: Activity; in short: as §1
[5] = Chemical stability in 0.01 mM phosphate buffered saline assessed as purity of parent compound after 6 hrs by HPLC analysis; assay type: physicochemical; conditions: read-out: Activity; in short: as §1
[6] = Chemical stability in 0.01 mM phosphate buffered saline assessed as purity of parent compound after 24 hrs by HPLC analysis; assay type: physicochemical; conditions: read-out: Activity; in short: as §1

Translocator protein, sequence (P16257 whole entry, looked up): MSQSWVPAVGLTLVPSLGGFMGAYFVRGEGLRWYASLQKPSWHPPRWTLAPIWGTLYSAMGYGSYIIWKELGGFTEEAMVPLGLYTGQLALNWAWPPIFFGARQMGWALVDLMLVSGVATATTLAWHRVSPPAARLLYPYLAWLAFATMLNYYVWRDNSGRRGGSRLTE

Row | Ki (Translocator protein) [nM] | logP [1] | Compound | also measured
1 | > 1000 | 5.12 | Cc1c(C(=O)N(C)Cc2ccc(I)cc2)nc2ccccc2c1-c1ccccc1 | –
2 | – | 3.85 | CCC(C)N(C)C(=O)c1cc2ccccc2c(-c2ccccc2Cl)n1 (configuration not stated) [PK-11195] | –
3 | 411 | 5.41 | CN(CCc1ccccc1)C(=O)c1nc2ccccc2c(-c2ccccc2)c1CI | –
4 | – | – | CCN(CC)C(=O)c1nc2ccccc2c(-c2ccccc2)c1CI | remaining at 1 h [2]: 96%; remaining at 2 h [3]: 96%; remaining at 4 h [4]: 94%; remaining at 6 h [5]: 94%; remaining at 24 h [6]: 79%
5 | > 1000 | 5.16 | CN(Cc1cccc(I)c1)C(=O)c1cc(-c2ccc(F)cc2)c2ccccc2n1 | –
